In PubChem BioAssay AID623964 (The Scripps Research Institute Molecular Screening Center, 2012):
pIC50: −log10 of the molar value. The source made the active and inactive calls.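 Rule for the calls: active = compounds slowing the HCV NS3-NS4A protease by half at 50 µM or lower, per IC50; inactive = the rest.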

Molecular target: Hepatitis C virus NS3-NS4A protease (single-chain scNS3-4A)
Assay: inhibitors of HCV NS3-NS4A protease, late-stage follow-up, selectivity assay for HCV NS3 helicase inhibitor project, biochemical, FRET peptide fluorescence, powder samples (AID 623964)
Details: scNS3-4A protease, FRET peptide cleavage fluorescence
How it was run: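 Material: single-chain HCV NS3-NS4A protease (scNS3-4A); quantity: protease at 10 nM; reagent: quenched FRET peptide substrate, 5-FAM donor with QXL 520 quencher; measured by: fluorescence gain from 5-FAM after peptide cleavage; evaluation: IC50 from Hill-equation fit of initial velocities; controls: DMSO-only reference velocity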

SMILES | pIC50 | IC50
Cc1ccc2nc(-c3ccc4nc(-c5ccc6nc(-c7ccc8nc(-c9ccc(N)cc9)sc8c7)sc6c5)sc4c3)sc2c1S(=O)(=O)O | 5.70 | 
Cc1ccc2nc(-c3ccc4nc(-c5ccc(NC(=O)Nc6ccccc6)cc5)sc4c3)sc2c1S(=O)(=O)O |  | > 100 µM (inactive)
Cc1ccc2nc(-c3ccc4nc(-c5ccc(NC(=O)c6ccc(Cl)c(Cl)c6)cc5)sc4c3)sc2c1S(=O)(=O)O | 4.89 | 
Cc1ccc2nc(-c3ccc4nc(-c5ccc(NC(=O)c6ccc(F)cc6)cc5)sc4c3)sc2c1S(=O)(=O)O |  | inactive
Cc1ccc2nc(-c3ccc4nc(-c5ccc(NC(=O)c6ccc(Br)cc6)cc5)sc4c3)sc2c1S(=O)(=O)O | 5.22 | 
Cc1ccc2nc(-c3ccc4nc(-c5ccc(NC(=O)c6cc(C(F)(F)F)cc(C(F)(F)F)c6)cc5)sc4c3)sc2c1S(=O)(=O)O | 4.64 | 
COc1ccc(NC(=O)Nc2ccc(-c3nc4ccc(-c5nc6ccc(C)c(S(=O)(=O)O)c6s5)cc4s3)cc2)cc1 |  | > 100 µM (inactive)
CN1CCN(Cc2cc(CN3CCN(C)CC3)c(O)c(=O)c(CN3CCN(C)CC3)c2)CC1 |  | > 100 µM (inactive)
Cc1ccc2nc(-c3ccc4nc(-c5ccc(NC(=O)c6ccc7ccccc7c6)cc5)sc4c3)sc2c1S(=O)(=O)O |  | > 100 µM (inactive)
Cc1cc(C(O)(c2ccc(Nc3ccccc3)cc2)c2ccc(Nc3ccc(S(=O)(=O)O)cc3)cc2)ccc1N (stereo not drawn) |  | inactive
CCOc1ccc2c(NNC(=O)c3cnccn3)c3c(nc2c1)CCCC3 |  | > 100 µM (inactive)
Cc1ccc2nc(-c3ccc4nc(-c5ccc(NC(=O)c6cccc(Cl)c6)cc5)sc4c3)sc2c1S(=O)(=O)O |  | > 100 µM (inactive)
Cc1ccc2nc(-c3ccc4nc(-c5ccc(NC(=O)c6ccc7nc(-c8ccc(N)cc8)sc7c6)cc5)sc4c3)sc2c1S(=O)(=O)O | 5.15 | 
Cc1ccc2nc(-c3ccc4nc(-c5ccc(NC(=O)Nc6ccc(Cl)cc6)cc5)sc4c3)sc2c1S(=O)(=O)O | 4.89 | 
Cc1ccc2nc(-c3ccc4nc(-c5ccc(NC(=O)c6ccc(N)cc6)cc5)sc4c3)sc2c1S(=O)(=O)O | 4.41 | 
COC(=O)c1ccc(C(=O)Nc2ccc(-c3nc4ccc(-c5nc6ccc(C)c(S(=O)(=O)O)c6s5)cc4s3)cc2)cc1 |  | > 100 µM (inactive)
Cc1ccc2nc(-c3ccc4nc(-c5ccc(NC(=O)c6ccc(C(F)(F)F)cc6)cc5)sc4c3)sc2c1S(=O)(=O)O | 5.30 | 
COc1ccc(C(=O)Nc2ccc(-c3nc4ccc(-c5nc6ccc(C)c(S(=O)(=O)O)c6s5)cc4s3)cc2)cc1 |  | inactive
Cc1ccc2nc(-c3ccc(NC(=O)c4ccc(NC(=O)Nc5ccccc5)cc4)cc3)sc2c1S(=O)(=O)O |  | > 100 µM (inactive)
Cc1ccc2nc(-c3ccc4nc(-c5ccc(NC(=O)c6cc(C(F)(F)F)ccc6F)cc5)sc4c3)sc2c1S(=O)(=O)O |  | inactive
O=C(CCCCCCC(=O)Nc1ccc(-c2nc3ccccc3[nH]2)cc1)Nc1ccc(-c2nc3ccccc3[nH]2)cc1 | 4.33 | 
Cc1ccc2nc(-c3ccc4nc(-c5ccc(NC(=O)c6ccc(C(C)(C)C)cc6)cc5)sc4c3)sc2c1S(=O)(=O)O |  | inactive
COc1cccc2c(=O)c3cc(Cl)cc(C(=O)Nc4cc(Cl)ccn4)c3[nH]c12 |  | inactive
